Screens from PubChem BioAssay.
The list is not random: actives were taken first. Their share in the collection is about 4.6%.
CHO parental Ca: ATP-evoked calcium signal inhibitors, parental CHO, primary screen, counter-screen for OX1R antagonist project, cell-based, fluorescence, Fluo-8 calcium dye; parental CHO-K1, ATP-induced calcium, Fluo-8 fluorescence; inhibition, % at 5.6 µM; actives 0.63% (n = 330,000); AID 463079, 2010;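 active means inhibition above that plate's mean sample inhibition plus 3 SD, cut at about 26% in these data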
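Test system: untransfected parental CHO cell line; also added: ATP stimulus; dosing: 5.6 µM, single dose; signal: calcium-sensitive Fluo-8 fluorescence; measure: percent inhibition of ATP-evoked calcium rise, normalized to controls; benchmarks: low control ATP plus DMSO, high control DMSO only; replication: one well per compound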
OX1R antag-1: OX1R (HCRTR1) antagonists, primary screen, fluorescence, CHO/OX1R cells, Fluo-8 calcium, orexin A. Orexin/Hypocretin receptor type 1 (Homo sapiens), O43613. Fluo-8 calcium fluorescence. inhibition, % at 5 µM. actives 0.43% (n = 330,000). AID 434989, 2010;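 active means inhibition above its plate's threshold, mean inhibition of all tested compounds on the plate plus 3 SD, cut at about 37% in these data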
Target sequence (O43613 whole entry, looked up): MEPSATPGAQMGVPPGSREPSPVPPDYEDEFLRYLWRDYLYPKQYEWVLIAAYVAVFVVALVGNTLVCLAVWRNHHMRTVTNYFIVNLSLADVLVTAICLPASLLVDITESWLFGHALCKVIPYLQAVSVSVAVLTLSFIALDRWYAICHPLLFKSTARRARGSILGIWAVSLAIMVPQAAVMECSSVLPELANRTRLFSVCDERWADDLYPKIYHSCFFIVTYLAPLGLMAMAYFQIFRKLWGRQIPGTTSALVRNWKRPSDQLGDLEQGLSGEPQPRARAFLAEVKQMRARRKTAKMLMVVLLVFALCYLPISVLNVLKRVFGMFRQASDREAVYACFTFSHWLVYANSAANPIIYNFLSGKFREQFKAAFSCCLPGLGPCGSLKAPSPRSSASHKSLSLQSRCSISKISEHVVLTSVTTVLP
TAAR1 antagonist: human TAAR1 antagonists, primary screen, Fluo-8 calcium fluorescence, CHO RD-HGA16 cells | Trace amine-associated receptor 1 (Homo sapiens), Q96RJ0 | antagonist | inhibition, % at 3 µM | actives 1.5% (n = 360,000) | AID 624466, 2012;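 active means inhibition above a per-plate cutoff, the mean inhibition of test compounds on that plate plus 3 SD, cut at about 49% in these data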
Target sequence (Q96RJ0 whole entry, looked up): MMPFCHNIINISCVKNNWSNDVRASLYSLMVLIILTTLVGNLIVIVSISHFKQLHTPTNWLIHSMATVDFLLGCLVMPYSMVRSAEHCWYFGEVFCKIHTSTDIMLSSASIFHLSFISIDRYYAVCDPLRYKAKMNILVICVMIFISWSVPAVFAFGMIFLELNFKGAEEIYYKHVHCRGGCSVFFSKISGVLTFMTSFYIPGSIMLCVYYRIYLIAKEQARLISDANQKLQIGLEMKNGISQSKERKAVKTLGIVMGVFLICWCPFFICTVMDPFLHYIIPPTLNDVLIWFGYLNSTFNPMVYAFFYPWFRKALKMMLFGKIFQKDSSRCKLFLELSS
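Material: RD-HGA16 CHO cells with stable hTAAR1 and Gα16; Dosing: single nominal final test compound concentration of 3 µM; Schedule: seeding 17-24 h prior, 75-min 37 °C, 30-min RT dye loading; Detection: kinetic Fluo-8 calcium fluorescence measurement; Measure: % inhibition from peak post-agonist over basal fluorescence ratio; Benchmarks: vehicle and agonist controls.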
TAAR1 agonist: human TAAR1 agonists, primary screen, Fluo-8 calcium fluorescence, CHO RD-HGA16 cells; actives 0.99% (n = 360,000); vehicle wells 0%, saturating PEA agonist 100%; activation, % at 3 µM;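 active means activation above the mean activation of all test compounds in the run plus 3 SD, cut at about 38% in these data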
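Benchmarks: low control DMSO, high control PEA (EC100); System: CHO RD-HGA16 cells carrying human TAAR1 plus Gα16; Detection: Fluo-8 fluorescence, 5 s baseline then 140 s kinetic read; Schedule: 17-24 h plating, Fluo-8 75 min 37 °C, 30 min RT; Read-out basis: % activation from peak over basal fluorescence ratio, DMSO-to-PEA scaled.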
OX1R antag-2: antagonists of human orexin 1 receptor (OX1R). Orexin/Hypocretin receptor type 1 (Homo sapiens), O43613. inhibition, % at 6.6 µM. OX1R-expressing cells, FRET antagonist read-out. actives 1.8% (n = 330,000); in the data active means inhibition mostly above about 38%, no sharp cut-off; inactive means mostly below about 40%
GPR7 antagonist: GPR7 receptor antagonists, primary screen, cell-based, fluorescence, single concentration; Neuropeptides B/W receptor type 1 (Homo sapiens), P48145; GPR7-expressing cells, fluorescence antagonist assay; inhibition, % at 4.4 µM; actives 1.1% (n = 290,000); in the data active means inhibition above about 16%, passing the limit was not always enough;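 further: cells stimulated with the agonist NPW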
OX1R HTRF confirm: OX1R (HCRTR1) antagonists, confirmation, cell-based, HTRF; inhibition, % at 6.6 µM; shares compounds with OX1R antag-2; actives 49% (n = 1,800); OX1R-expressing cells, HTRF antagonist assay; in the data active means inhibition above about 55%;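 further: CHO cells expressing OX1R stimulated with orexin A at about EC80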
CHO-K1 HTRF cnt: signal inhibition in parental CHO-K1 cells, counter-screen for OX1R antagonist project, cell-based, HTRF | actives 48% (n = 1,800) | HTRF counterscreen | shares compounds with OX1R antag-2 | inhibition, % at 6.6 µM; in the data active means inhibition above about 17%
nonsel antag count: nonselective antagonists in TAAR1 counter-screen cells, counter-screen for hTAAR1 antagonist project, cell-based, fluorescence, calcium | counterscreen cell line, antagonist mode | actives 77% (n = 2,400) | shares compounds with TAAR1 antagonist | inhibition, % at 3 µM; in the data active means inhibition above about 22%;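 further: CHO-Ga16 host cells stimulated with ATP at an EC80 level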
TAAR1 ant conf: human TAAR1 antagonists, retest of hits, confirmation, cell-based, fluorescence. shares compounds with TAAR1 antagonist. TAAR1-expressing cells, fluorescence antagonist read-out. inhibition, % at 3 µM. actives 40% (n = 2,400). AID 651785, 2012; in the data active means inhibition above about 49%;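 further: CHO-Ga16 host cells challenged with agonist PEA near its EC80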
Ga16 ag counter-1: calcium activation in Ga16-expressing cells, counter-screen for TAAR1 antagonist project, cell-based, fluorescence; shares compounds with TAAR1 antagonist; agonist counterscreen; activation, % at 3 µM; actives 18% (n = 2,400); in the data active means activation above about 12%
TAAR1 ag counter: TAAR1 activation by candidate antagonists – cell-based, fluorescence, counter-screen for TAAR1 antagonist project; shares compounds with TAAR1 antagonist; hTAAR1 cell line, agonist mode; activation, % at 3 µM; actives 2% (n = 2,400); in the data active means activation above about 37%;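 further: CHO cells stably expressing TAAR1 with calcium dye readout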
TAAR1 ag conf: human TAAR1 agonists, retest of hits, confirmation, Fluo-8 calcium fluorescence, CHO RD-HGA16 cells; actives 82% (n = 2,400); AID 651783, 2012; shares compounds with TAAR1 agonist; activation, % at 3 µM; scaled: DMSO 0%, maximal phenethylamine 100%;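 active means activation above a cutoff set at the run's mean compound activation plus 3 SD, cut at about 39% in these data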
Ga16 ag counter-2: nonselective calcium mobilization agonists, CHO-Ga16 cells, counter-screen for hTAAR1 agonist project, cell-based, fluorescence, CHO-Ga16 parental line; Fluo-8 calcium fluorescence; normalized to maximal ATP response, DMSO zero; actives 50% (n = 2,400); AID 651787, 2012; shares compounds with TAAR1 agonist; activation, % at 3 µM;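 active means activation above the run cutoff, the mean activation over all tested wells plus 3 SD, cut at about 12% in these data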
TAAR1 desens: TAAR1 desensitization by agonist hits, confirmation, counter-screen for TAAR1 agonist project, cell-based, fluorescence, tachyphylaxis. shares compounds with TAAR1 agonist. CHO RD-HGA16 hTAAR1, Fluo-8 calcium, beta-PEA response inhibition. inhibition, % at 3 µM. actives 46% (n = 2,400). AID 651951, 2012;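 active means inhibition above the run cutoff, the mean inhibition of all test compounds plus 3 SD, cut at about 49% in these data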;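 further: beta-PEA stimulus applied at its EC80; loss of beta-PEA calcium signal after compound pretreatment read as receptor desensitization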
Ga16 nonsel ant: inhibition of ATP-evoked calcium response in CHO-Ga16 cells, counter-screen for TAAR1 agonist project, cell-based, fluorescence | shares compounds with TAAR1 agonist | CHO-Ga16 ATP-induced calcium, Fluo-8 fluorescence | inhibition, % at 3 µM | actives 39% (n = 2,400) | AID 651952, 2012;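 active means inhibition above the plate's mean compound inhibition plus 3 SD, computed per plate, cut at about 22% in these data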
Hits are given with their value; - = inactive; . = no result given.

SMILES	CHO parental Ca	OX1R antag-1	TAAR1 antagonist	TAAR1 agonist	OX1R antag-2	GPR7 antagonist	OX1R HTRF confirm	CHO-K1 HTRF cnt	nonsel antag count	TAAR1 ant conf	Ga16 ag counter-1	TAAR1 ag counter	others
CC(NC(=O)c1ccc(CS(=O)(=O)c2ccc(Cl)cc2)o1)c1ccc2c(c1)OCCO2 (configuration not stated)	-	-	59	-	-	-	.	.	32	53	-	-
Brc1ccc(-c2ccc3c(n2)CCCN3Cc2ccccn2)cc1	.	.	-	-	.	.	.	.	.	.	.	.
C[C@H](CO)N1C[C@H](C)[C@@H](CN(C)C(=O)Nc2ccccc2)OCc2cn(nn2)CCCC1=O	.	.	-	-	.	.	.	.	.	.	.	.
CCC(=O)N1CCN(c2ccc(NC(=O)c3cc4ccccc4o3)cc2Cl)CC1	-	-	73	-	81	-	-	-	49	66	13	-
O=C1CCN2C=Nc3cccc4ccc1c2c34	-	-	-	109	92	-	-	19	.	.	.	.	TAAR1 ag conf=-;Ga16 ag counter-2=36;TAAR1 desens=-;Ga16 nonsel ant=-
O=S(=O)(NCCc1csc(-c2ccccc2)n1)c1ccc2c(c1)OCCO2	-	-	-	94	83	-	64	-	.	.	.	.	TAAR1 ag conf=62;Ga16 ag counter-2=43;TAAR1 desens=-;Ga16 nonsel ant=24
C[C@H](c1ccccc1)N1C[C@@H](COCc2ccccc2)Oc2cccc(N3CCCCC3)c2S1(=O)=O	.	.	-	-	.	.	.	.	.	.	.	.
COc1ccccc1N(C)S(=O)(=O)c1ccc(C(=O)Nc2ccc(C(N)=O)cc2)cc1	-	-	54	-	-	.	.	.	24	-	-	-
O=C(CSc1n[nH]c(-c2ccccc2)n1)NC(=O)NCc1ccco1	-	-	.	.	82	-	-	-	.	.	.	.	Ga16 ag counter-2=-;Ga16 nonsel ant=-
CCCCNc1c(-c2ccc(F)cc2)nc2nc(C)cc(C)n12	.	.	-	-	.	.	.	.	.	.	.	.
O=C(NCc1cccc(C(F)(F)F)c1)c1cccc2c1C(=O)c1ccc(N3CCC(Cc4ccccc4)CC3)cc1S2(=O)=O	-	-	.	.	-	.	.	.	.	.	.	.
COc1cc(-c2cc(C(=O)Nc3ccc(O)cc3)c3ccccc3n2)cc(OC)c1OC	-	-	58	-	-	-	.	.	27	-	-	-
Cc1ccc(-c2nc3cccnc3o2)cc1NC(=O)COc1ccc(Cl)cc1C	-	-	-	-	-	-	.	.	.	.	.	.
CC(C)(Oc1ccc(Cl)cc1)C(=O)NCC(c1cccs1)N1CCOCC1 (configuration not stated)	-	-	58	-	-	.	.	.	-	-	-	-
CCOC(=O)c1c(C)[nH]c(C(=O)OCC(=O)Nc2sccc2C(N)=O)c1C	-	-	72	-	99	.	64	-	39	53	17	-
O=C(Nc1ccc(NC(=O)c2cccc([N+](=O)[O-])c2)cc1)c1cccc([N+](=O)[O-])c1	-	-	-	-	-	-	.	.	.	.	.	.
COc1ccc(CC(N)c2csc(Nc3cc(NCCCO)ncn3)n2)cc1 (configuration not stated)	.	.	-	-	.	.	.	.	.	.	.	.
O=C(N/N=C\c1cc([N+](=O)[O-])ccc1N1CCCC1)c1ccccn1	-	-	-	-	-	-	.	.	.	.	.	.
COc1cccc(-c2cnc(C(O)c3ccc(F)c(C)c3)[nH]2)c1 (configuration not stated)	.	.	-	-	.	.	.	.	.	.	.	.
COc1ccc(CNC(=O)COc2ccc(S(=O)(=O)N3CCCCC3)cc2Cl)cc1	-	-	73	-	-	-	.	.	26	-	-	-
CCC(=O)c1ccc(OCC(=O)Nc2nc(-c3cccnc3)cs2)cc1	-	-	74.0	-	-	.	.	.	37.4	55.3	-	-
CCOc1ccc(/C=C2\SC(=S)N(NS(=O)(=O)c3ccccc3)C2=O)cc1OC	-	-	75	-	78	-	-	24	23	53	-	-
CCOc1ccccc1N(CC(=O)Nc1cccc(OC)c1)S(=O)(=O)c1ccccc1	-	-	52.2	-	-	-	.	.	-	-	-	-
